Ends that are not written are not given here.
Assays:
[1] = ThT fluorescence aggregation assay; type: physicochemical; conditions: for Concentration at which amyloid-like aggregation was observed (ThT): pH 5.0, 20 mM NaOAc, 1–200 μM tested
Summary of the method: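 Peptide (199 μL; 200–1 μM at pH 5.0 in 20 mM NaOAc, or 200 μM in buffers of pH 3.0–7.0) was mixed with 1 μL ThT. Fluorescence was read at 37 °C (ex 444 nm, em 485 nm, 10 nm bandwidth) every 10 min for at least 15 h with gentle agitation. Signal was normalised to buffer plus ThT. Runs were done at least three times, each in triplicate; end point at 15 h.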

[2] = test system: marmoset EBV-BLCs and co-culture with lymphocytes; assay: FACS-based immunotoxicity assay; type: cell-based, Callithrix jacchus; conditions: CellTrace-stained EBV-BLCs, 24 h, 30, 10, 3, 1 μg/mL tested
Summary of the method: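 EBV-BLCs were prestained with CellTrace for 20 min at RT and plated at 1 × 10^3 cells/well. Peptide (30, 10, 3, 1 μg/mL; medium as negative control) was added for 1 h at 37 °C, 5% CO2, in medium with 10% FCS. Freshly thawed axillary lymph node mononuclear cells from an EAE marmoset were then added at 1 × 10^5 cells/well for 24 h. Cells were stained with a live/dead marker and AnnexinV-APC, then fixed in 1% PFA/AnnexinV binding buffer. CellTrace+ and CellTrace– gates were each gated for AnnexinV and live/dead. Non-co-cultured lymphocytes served as control.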

[3] = test system: Human EBV-infected BLCs; assay: Immunofluorescence microscopy of bioorthogonal peptides; type: cell-based; conditions: for Intracellular aggregation in EBV-infected BLCs (within LC3 positive vesicles): 6.2 and 25 μM (also 3.1, 12.5 μM), 48 h, serum-free, CuAAC Alexa647-azide; for Aggregates in the absence of cells (CuAAC with Alexa647-azide): serum-free medium, no cells
Summary of the method: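 Human BSM EBV-lymphoblastoid cells (1.5 × 10^6/well) were incubated with peptide (6.25 or 25 μM; medium as control) in serum-free R0 medium at 37 °C. Cytospins (5 × 10^4 cells, 28g, 3 min) were air-dried, stored at −80 °C, and PFA-fixed. Staining: anti-LC3 1:20 overnight at 4 °C, then anti-mouse FITC 1:400. Peptide was detected by CuAAC (0.064 mM CuSO4, 0.038 mM ascorbate, 0.25 mM THPTA, AF647-azide 1:160, 100 mM Tris pH 8.0, 1 h, RT, dark). DAPI mounting; fluorescence microscopy.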

[4] = Seeded nucleation ThT aggregation assay; type: physicochemical; conditions: 40 μM peptide, 200 μL, pH 5.0; seeds of 5 or 7, 3–300 ng
Summary of the method: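 Seeds were prepared by centrifuging aggregated peptide (20000g, 30 min) and homogenising the pellet in 20 mM NaOAc to an estimated 0.1 mg/mL. ThT fluorescence was followed at 37 °C (ex 444 nm, em 485 nm) in kinetic mode.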

For “MOG31-55(NArg3) (NATGMEVGWYRPPFSRVVHLYRNGK; UniProt Q16653 60-84, looked up, fragment) [Peptide 9]”, which “Aggregation of elongated MOG31–55 peptides (ThT)” value ([1]; pH 5.0, 37 °C, 1–200 μM) is on record?
Its value is “Neither 9 nor 10 aggregated”.

With MOG31-55(Pg_Cit41&46) [Peptide 11] as the substance, how does the “Concentration giving increased level of apoptosis (Annexin V)” value [2] read?
Its value is over 1000 ng/mL.

What about the “Intracellular aggregation in EBV-infected BLCs (within LC3 positive vesicles)” value [3] of the same substance?
Its value is “small spheres”.

And the “Aggregates in the absence of cells (CuAAC with Alexa647-azide)” value [3]?
The value was “large aggregates”.

With MOG31-55(Pg_Cit46&Cit52) [Peptide 12] as the substance, how does the “Concentration giving increased level of apoptosis (Annexin V)” value [2] read?
Its value is over 1000 ng/mL.

What about the “Intracellular aggregation in EBV-infected BLCs (within LC3 positive vesicles)” value [3] of the same substance?
Its value is “large agglomerates”.

And the “Aggregates in the absence of cells (CuAAC with Alexa647-azide)” value [3]?
The value was “large aggregates”.

For “MOG35-55(Arg3) (MEVGWYRPPFSRVVHLYRNGK-NH2; not fully specified; UniProt Q16653 64-84, looked up, fragment) [Peptide 1]”, which “Aggregation at any pH or any concentration tested (ThT)” value ([1]; pH 3.0–7.0 at 200 μM, 1–200 μM at pH 5.0, 37 °C) is on record?
The value was “did not show any aggregation”.

What about the “Aggregation kinetics on seeding (ThT)” value [4] of the same substance?
Its value is “no aggregation was observed”.

For MOG35-55(Cit3) [Peptide 8], which “Aggregation at pH 6 compared to pH 5 (ThT)” value ([1]; 200 μM, 37 °C) is on record?
Its value is about 3 fold.

And the “Aggregation at pH 7 compared to pH 5 (ThT)” value ([1]; 200 μM, 37 °C)?
Its value is about 4 fold.

What about the “Concentration at which amyloid-like aggregation was observed (ThT)” value ([1]; 37 °C) of the same substance?
Its value is over 4 µM.

And the “Aggregation at a final concentration of 1 μM (ThT)” value ([1]; pH 5.0, 37 °C)?
Its value is “but not at a final concentration of 1 μM”.

For MOG35-55(Cit41&Cit52) [Peptide 6], which “Concentration at which amyloid-like aggregation was observed (ThT)” value ([1]; 37 °C) is on record?
Its value is “aggregation at all concentrations tested”.

With MOG35-55(Cit41) [Peptide 2] as the substance, how does the “Concentration at which amyloid-like aggregation was observed (ThT)” value ([1]; 37 °C) read?
Its value is over 4 µM.

What does the source list for MOG35-55(Cit46) [Peptide 3]?
Concentration at which amyloid-like aggregation was observed (ThT) ([1]; 37 °C): > 4 µM; Aggregation at a final concentration of 1 μM (ThT) ([1]; pH 5.0, 37 °C): but not at a final concentration of 1 μM

Source: article PMC6374747 (Biochemistry, 2018)
